Series [1] relates to Imatinib-resistant DFSP105 cell. The experiment in a line: Antitumor activity against human Imatinib-resistant DFSP105 cells xenografted in athymic nude mouse assessed as decrease in RB1 phosphorylation at S807 residue in tumor at 150 mg/kg,po daily for 5 weeks by Western blot analysis. The format is functional, organism-based. An outline of the steps:
(§1)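 Nude mice bearing s.c. DFSP105 xenografts (2 million cells in Matrigel, ~5 weeks to establish) dosed daily by gavage at 150 mg/kg in HCl/Cremophor EL/PEG 300/acetate pH 4.6 vehicle for 5 weeks; tumor lysates (homogenized in ice-cold buffer with protease inhibitors) immunoblotted for phospho-RB1.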

Series [2] deals with T1, Retinoblastoma-associated protein (Homo sapiens) (UniProt P06400).
T1 sequence (whole entry): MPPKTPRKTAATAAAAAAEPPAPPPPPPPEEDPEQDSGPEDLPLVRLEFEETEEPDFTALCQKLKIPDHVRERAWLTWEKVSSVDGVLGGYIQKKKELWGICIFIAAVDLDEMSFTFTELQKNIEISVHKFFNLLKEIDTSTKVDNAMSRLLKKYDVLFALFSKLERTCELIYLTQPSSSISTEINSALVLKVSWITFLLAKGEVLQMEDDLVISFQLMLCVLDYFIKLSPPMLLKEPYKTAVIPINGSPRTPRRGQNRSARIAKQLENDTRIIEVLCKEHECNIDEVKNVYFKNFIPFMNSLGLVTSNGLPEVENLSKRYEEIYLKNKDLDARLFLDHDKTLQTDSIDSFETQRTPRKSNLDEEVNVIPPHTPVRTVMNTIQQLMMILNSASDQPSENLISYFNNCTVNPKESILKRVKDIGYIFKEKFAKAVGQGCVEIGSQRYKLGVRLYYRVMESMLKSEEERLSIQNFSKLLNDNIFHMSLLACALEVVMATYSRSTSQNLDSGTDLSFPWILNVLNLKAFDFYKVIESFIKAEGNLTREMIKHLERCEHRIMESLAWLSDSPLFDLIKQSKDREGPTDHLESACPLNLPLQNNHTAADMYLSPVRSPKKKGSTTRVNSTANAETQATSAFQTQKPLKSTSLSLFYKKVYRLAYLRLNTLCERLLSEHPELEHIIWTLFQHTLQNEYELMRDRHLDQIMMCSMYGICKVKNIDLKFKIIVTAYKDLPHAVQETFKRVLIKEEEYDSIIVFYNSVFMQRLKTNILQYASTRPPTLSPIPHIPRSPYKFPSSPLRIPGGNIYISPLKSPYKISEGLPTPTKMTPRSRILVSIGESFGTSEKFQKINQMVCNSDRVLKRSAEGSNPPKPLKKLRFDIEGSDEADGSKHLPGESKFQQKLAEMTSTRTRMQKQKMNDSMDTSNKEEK
As to the kind of experiment: Inhibition of RB1 phosphorylation at S811 residue in human Imatinib-resistant DFSP105 cells at […] incubated for 24 hrs by Western blot analysis. The format is cell-based. The settings on record: Imatinib-resistant DFSP105 cell. An outline of the steps: (§2)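 DFSP105 cells treated 24 h with CDK4/6 inhibitor over a dose series; whole-cell lysates cleared 14,000 rpm 30 min 4°C, protein by Bradford, then immunoblotting for phospho-RB1 and cyclin A.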

Series [3] deals with T1, Retinoblastoma-associated protein (Homo sapiens). The experiment in a line: Inhibition of RB1 phosphorylation at S795 residue in human Imatinib-resistant DFSP105 cells at […] incubated for 24 hrs by Western blot analysis. It counts as cell-based. Conditions: Imatinib-resistant DFSP105 cell. An outline of the steps:
as §2
Background: Immunoblotting shows a protein as a band on a membrane.

Series [4] relates to Imatinib-resistant DFSP105 cell. The experiment in a line: Antiproliferative activity against human Imatinib-resistant DFSP105 cells assessed as decrease in Cyclin A expression at […] incubated for 24 hrs by Western blot analysis. The format is functional, cell-based. The settings on record: […]. An outline of the steps:
as §2

Series [5] can be described thus: Antiproliferative activity against human Imatinib-resistant DFSP105 cells assessed as cell growth inhibition incubated for 48 hrs by BrdU cell proliferation assay. It counts as functional. The gist of the method: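 DFSP105 cells (IMDM, 15% FBS, passages 10-30) seeded at 2500/well; drug added in fresh medium 24 h after plating, 48 h exposure, BrdU added for final 24 h. Proliferation read by BrdU chemiluminescent ELISA; GI50 = 50% growth inhibition concentration.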

Series [6] deals with T1, Retinoblastoma-associated protein (Homo sapiens). The experiment in a line: Inhibition of RB1 phosphorylation at S807 residue in human Imatinib-resistant DFSP105 cells at […] incubated for 24 hrs by Western blot analysis. It counts as cell-based. Conditions: Imatinib-resistant DFSP105 cell. An outline of the steps: as §2
Series [7] has as its system Imatinib-resistant DFSP105 cell. As to the kind of experiment: Antitumor activity against human Imatinib-resistant DFSP105 cells xenografted in athymic nude mouse assessed as decrease in RB1 phosphorylation at S795 residue in tumor at 150 mg/kg,po daily for 5 weeks by Western blot analysis. It counts as functional, organism-based. An outline of the steps: as §1
(In general: A xenograft is tissue or cells of one species grown in another, often human tumour cells in immunodeficient mice.)

Series [8] has the same test system. As to the kind of experiment: Antitumor activity against human Imatinib-resistant DFSP105 cells xenografted in athymic nude mouse assessed as tumor cell density at 150 mg/kg,po daily for 5 weeks by immunohistochemistry analysis. The format is functional, organism-based. An outline of the steps:
(§3)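 Athymic nude mice given 2 million DFSP105 cells s.c. in Matrigel; after ~5 weeks tumor establishment, daily gavage (imatinib 75 mg/kg in water; PD-0332991 150 mg/kg in HCl/Cremophor EL/PEG 300/acetate pH 4.6 vehicle) for 5 weeks. BrdU i.p. 2 h before CO2 euthanasia; resected tumors examined histologically for cell density and BrdU-positive nuclei.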

Series [9] in a line: Toxicity in athymic nude mouse xenografted with human Imatinib-resistant DFSP105 cells assessed as body weight loss at 150 mg/kg,po daily for 5 weeks. The format is organism-based. The settings on record: in vivo, 840 h. An outline of the steps: (§4)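 S.c. DFSP105 xenografts (2 million cells in Matrigel) in athymic nude mice, treated after ~5 weeks establishment with daily gavage: imatinib 75 mg/kg in water or PD-0332991 150 mg/kg in HCl/Cremophor EL/PEG 300/acetate pH 4.6 vehicle, versus untreated, for 5 weeks. Tumor volume and body weight monitored weekly; mean ± SE.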

The subject of series [10] is Imatinib-resistant DFSP105 cell. The experiment in a line: Antitumor activity against human Imatinib-resistant DFSP105 cells xenografted in athymic nude mouse assessed as tumor growth inhibition by measuring tumor size at 150 mg/kg,po daily for 5 weeks. The format is functional, organism-based. An outline of the steps: as §4
Series [11] has as its target Platelet-derived growth factor receptor beta (Homo sapiens) (UniProt P09619). The settings on record: Imatinib-resistant DFSP105 cell, dose 500.0 nM.
The nature of series [12]: Toxicity in athymic nude mouse xenografted with human Imatinib-resistant DFSP105 cells assessed as body weight loss at 75 mg/kg,po daily for 5 weeks. The settings on record: in vivo, 840 h. The format is organism-based. The gist of the method:
as §4

Series [13] has as its system Imatinib-resistant DFSP105 cell. As to the kind of experiment: Antitumor activity against human Imatinib-resistant DFSP105 cells xenografted in athymic nude mouse assessed as tumor cell density at 75 mg/kg,po daily for 5 weeks by immunohistochemistry analysis. The format is functional, organism-based. An outline of the steps:
as §3

The test system is the same in series [14]. As to the kind of experiment: Antitumor activity against human Imatinib-resistant DFSP105 cells xenografted in athymic nude mouse assessed as tumor growth inhibition by measuring tumor size at 75 mg/kg,po daily for 5 weeks. It counts as functional, organism-based. An outline of the steps:
as §4

Activity calls are given as the source filed them. No cut-off for these calls is given here.

Chain of Platelet-derived growth factor receptor beta (Homo sapiens) (P09619 whole entry): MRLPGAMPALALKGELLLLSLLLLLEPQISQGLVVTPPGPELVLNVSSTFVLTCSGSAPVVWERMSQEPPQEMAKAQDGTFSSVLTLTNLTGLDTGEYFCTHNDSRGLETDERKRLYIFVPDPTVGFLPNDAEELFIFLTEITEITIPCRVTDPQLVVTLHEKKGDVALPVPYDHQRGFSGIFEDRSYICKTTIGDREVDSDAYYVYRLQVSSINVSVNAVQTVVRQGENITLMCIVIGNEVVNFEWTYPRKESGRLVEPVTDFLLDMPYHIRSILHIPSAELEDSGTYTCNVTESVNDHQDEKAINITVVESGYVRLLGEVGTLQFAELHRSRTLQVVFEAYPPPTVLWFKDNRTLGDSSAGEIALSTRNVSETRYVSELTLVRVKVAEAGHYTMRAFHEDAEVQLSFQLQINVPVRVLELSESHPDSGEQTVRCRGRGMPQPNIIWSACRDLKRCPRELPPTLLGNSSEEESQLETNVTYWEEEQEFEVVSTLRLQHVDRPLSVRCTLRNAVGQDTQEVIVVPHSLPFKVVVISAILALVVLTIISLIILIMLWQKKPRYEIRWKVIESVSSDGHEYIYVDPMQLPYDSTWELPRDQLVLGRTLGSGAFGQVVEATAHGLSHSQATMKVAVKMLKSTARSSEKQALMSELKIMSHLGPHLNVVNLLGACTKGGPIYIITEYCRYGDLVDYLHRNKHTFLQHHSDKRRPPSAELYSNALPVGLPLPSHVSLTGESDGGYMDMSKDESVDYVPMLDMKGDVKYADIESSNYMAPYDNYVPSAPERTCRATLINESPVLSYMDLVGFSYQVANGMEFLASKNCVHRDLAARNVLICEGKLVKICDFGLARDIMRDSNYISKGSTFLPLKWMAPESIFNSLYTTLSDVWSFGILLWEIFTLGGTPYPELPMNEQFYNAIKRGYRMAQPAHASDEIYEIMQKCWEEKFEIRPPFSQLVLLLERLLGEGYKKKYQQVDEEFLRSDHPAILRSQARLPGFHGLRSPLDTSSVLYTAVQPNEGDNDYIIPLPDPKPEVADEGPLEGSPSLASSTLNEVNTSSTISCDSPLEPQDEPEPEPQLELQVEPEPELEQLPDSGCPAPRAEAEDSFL

A word on the GI50: it is the concentration at which growth is held to half of that of the control. Consider `CC(=O)c1c(C)c2cnc(Nc3ccc(N4CCNCC4)cn3)nc2n(C2CCCC2)c1=O` [PALBOCICLIB], for which the result in series [1], in [4], in series [7] and in series [10] was Active. In addition, the inhibition entry in [2], in series [3] and in series [6] was “Active” each time. In addition, the GI50 in series [5] stood at 160 nM. Also, in series [8], the outcome was inactive. Further, the Activity entry in series [9] is on record as “Non-Toxic”.
For the compound `CN(C)C(=O)c1cc2cnc(Nc3ccc(N4CCNCC4)cn3)nc2n1C1CCCC1` [RIBOCICLIB], the inhibition entry in series [2], in [3] and in [6] was “Active” throughout. For the same compound, the outcome in series [4] was Active. Besides, the concentration for 50% growth inhibition (GI50) in series [5] worked out at 276 nM.
As for `CS(=O)(=O)N1CCN(Cc2cc3nc(-c4cccc5[nH]ncc45)nc(N4CCOCC4)c3s2)CC1` [PICTILISIB], in series [5], the concentration for 50% growth inhibition (GI50) was 1900 nM.
For the compound `CCN(CC)CCNC(=O)c1c(C)[nH]c(/C=C2\C(=O)Nc3ccc(F)cc32)c1C` [SUNITINIB], the inhibition entry in [11] is “Active”. In series [5], the GI50 is over 5000 nM.
As to `CO[C@H]1C[C@@H]2CC[C@@H](C)[C@@](O)(O2)C(=O)C(=O)N2CCCC[C@H]2C(=O)O[C@H]([C@H](C)C[C@@H]2CC[C@@H](OCCO)[C@H](OC)C2)CC(=O)[C@H](C)/C=C(\C)[C@@H](O)[C@@H](OC)C(=O)[C@H](C)C[C@H](C)/C=C/C=C/C=C/1C` [EVEROLIMUS], the GI50 in [5] is 5 nM.
As to `Cc1ccc(NC(=O)c2ccc(CN3CCN(C)CC3)cc2)cc1Nc1nccc(-c2cccnc2)n1` [IMATINIB], the inhibition result in series [11] was “Active”. Moreover, the Activity entry in [12] is recorded as “Non-Toxic”. Also, in series [5], the 50% growth inhibitory concentration (GI50) is over 5000 nM. Moreover, the result in series [13] and in series [14] was inactive.

Values taken from ChEMBL document CHEMBL5647691, “CDKN2A/p16 Loss Implicates CDK4 as a Therapeutic Target in Imatinib-Resistant Dermatofibrosarcoma Protuberans” (Mol Cancer Ther, 2015).
